Screens (PubChem)
CHRM4 PAM – potentiates acetylcholine response at human M4 receptor | activation, % at 3 µM | actives 0.4% (n = 360,000) | CHO-K1 hM4/Gqi5, Fluo-8 calcium fluorescence, ACh EC20; 0% = ACh EC20, 100% = maximal ACh | P08173;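 active means activation above its plate's cutoff, the mean activation of sample wells plus 3 SD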
CHRM5 antagonist – antagonists of human muscarinic M5 receptor (CHRM5); P08912; CHO-hM5 cells, Fluo-8 calcium fluorescence, ACh EC80; inhibition, % at 3 µM; actives 0.59% (n = 360,000); AID 624040;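 active means inhibition above a per-plate cutoff, the mean of that plate's test compounds plus 3 SD, cut at about 27% in these data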;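 further: 0% = acetylcholine EC80 with DMSO and 100% = DMSO without agonist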
Target sequence (P08912 whole entry, looked up): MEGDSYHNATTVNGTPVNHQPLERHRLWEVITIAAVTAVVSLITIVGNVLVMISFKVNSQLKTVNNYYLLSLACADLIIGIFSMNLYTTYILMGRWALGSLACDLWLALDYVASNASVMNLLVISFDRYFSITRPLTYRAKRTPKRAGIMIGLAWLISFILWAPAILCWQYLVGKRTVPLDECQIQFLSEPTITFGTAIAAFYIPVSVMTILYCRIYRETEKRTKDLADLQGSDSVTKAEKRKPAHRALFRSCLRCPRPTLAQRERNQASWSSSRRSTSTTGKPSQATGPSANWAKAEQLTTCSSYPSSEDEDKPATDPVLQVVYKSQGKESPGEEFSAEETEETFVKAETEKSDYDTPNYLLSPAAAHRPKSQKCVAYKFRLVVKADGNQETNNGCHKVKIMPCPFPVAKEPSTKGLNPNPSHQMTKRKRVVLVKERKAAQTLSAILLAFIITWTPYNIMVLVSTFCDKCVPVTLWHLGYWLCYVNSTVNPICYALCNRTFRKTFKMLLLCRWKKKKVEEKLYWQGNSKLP
M5 ag – agonists of human muscarinic M5 receptor (CHRM5) | activation, % at 3 µM | actives 0.19% (n = 360,000) | P08912 | AID 624037 | CHO-K1 hM5 cells, Fluo-8 calcium fluorescence; 0% DMSO wells, 100% maximal acetylcholine response;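 active means activation above the run's mean over test compounds plus 3 SD, cut at about 23% in these data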;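 further: signal is peak over basal fluorescence ratio across the kinetic read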
CHRM4 antagonist – blocks acetylcholine activation of human M4 receptor; P08173; CHO-hM4 cells, ACh EC80, Fluo-8 calcium fluorescence; inhibition, % at 3 µM; actives 0.73% (n = 360,000);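 active means inhibition above its plate's cutoff, the mean inhibition of sample wells plus 3 SD, cut at about 27% in these data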;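 further: 0% = acetylcholine EC80 with DMSO and 100% = DMSO without agonist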
M4 ag – CHRM4 agonism in calcium assay | P08173 | CHO-K1 hM4/Gqi5, Fluo-8 calcium fluorescence; vehicle 0%, full acetylcholine response 100% | activation, % at 3 µM | actives 0.14% (n = 360,000) | AID 624127;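 active means activation above the run mean over all test wells plus 3 SD, cut at about 32% in these data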;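 further: peak over basal fluorescence ratio per well then scaled between controls; 0% = DMSO wells and 100% = acetylcholine at EC100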
CHRM5 PAM – CHRM5 positive allosteric modulation; CHO-K1 hM5, Fluo-8 calcium, ACh EC20 PAM; 0% = ACh EC20, 100% = ACh EC100; actives 0.3% (n = 360,000); P08912; AID 624038; activation, % at 3 µM;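 active means activation above the run cutoff, the mean activation of all test compounds plus 3 SD, cut at about 18% in these data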
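Measured by: Fluo-8 calcium fluorescence; material: human M5 receptor in CHO-K1 cells; schedule: Post-acetylcholine fluorescence recording 140 s; benchmarks: low control EC20 acetylcholine (0%), high control EC100 acetylcholine (100%); read-out: Max/basal fluorescence ratio as % of EC20–EC100 ACh window; compound: single dose, 3 µM nominal final test concentration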
An asterisk follows results filed as active. Rows were chosen to be rich in hits. Some 1.8% of all compounds tested hit in one or more screens of this group.

SMILES	CHRM4 PAM	CHRM5 antagonist	M5 ag	CHRM4 antagonist	M4 ag	CHRM5 PAM
O=C(NCCc1ccc(Cl)cc1)C1CCCN(c2ncnc3c2nc2n3CCCCC2)C1 (centres undefined)	0	-8	-3	-9	2	-1
CC(C)CC(NS(=O)(=O)OCC(Cl)(Cl)Cl)c1ccccc1 (centres undefined)	-15	12	-8	30*	0	-24
N#Cc1ccccc1OCC(=O)Nc1cc(S(=O)(=O)N2CCCCC2)ccc1N1CCOCC1	-4	-2	-3	2	5	0
Cc1cc(/C=N/n2cnnc2)c(C)n1-c1ccc(OCc2ccc(Cl)cc2Cl)cc1	-12	37*	-5	47*	3	-15
CCOC(=O)C1CCCN(CC(=O)Nc2cc(C)cc(C)c2)C1 (centres undefined)	2	3	1	-5	0	0
C[C@@H]1CN([C@@H](C)CO)C(=O)c2cccc(NS(C)(=O)=O)c2O[C@H]1CN(C)CC1CCCCC1	5	2	4	4	3	8
O=C(Nc1ccc(F)cc1)C1CCCN1S(=O)(=O)c1ccc(Br)cc1 (centres undefined)	25*	0	-3	-9	3	5
N#CCOc1coc(CN2CCN(c3ccccc3)CC2)cc1=O	-1	-3	0	-2	1	2
COc1cccc(Nc2nnc(SCC(=O)Nc3sccc3C(N)=O)s2)c1	-45	9	3	29*	19	-24
COc1ccccc1NC(=O)c1cc2cc(Br)ccc2cc1O	-19	37*	6	28*	33*	-18
Oc1ccccc1NCC(O)Cn1ccc2ccccc21 (centres undefined)	18	9	0	35*	3	6
Cc1ccc(-c2csc(N3CCC[C@@H]3C(=O)NCCn3c(-c4ccncc4)nc4ccccc43)n2)cc1	-16	27	-6	48*	13	-31
Cc1ccc(NC(=O)COC(=O)CCC(=O)c2cccs2)cc1S(=O)(=O)N1CCOCC1	20	-3	-1	32*	12	9
COc1ccc(C2Nc3cccc(O)c3C(=O)N2Cc2ccccc2)cc1COc1ccc(NC(C)=O)cc1 (centres undefined)	-1	1	1	-8	3	1
O=C(C[C@H]1C/C=C\CC[C@H](Cc2ccc(F)cc2)C(=O)O[C@@H](c2ccccc2)CNC1=O)N[C@@H](CO)Cc1ccccc1	3	16	2	1	9	-21
CC(NCCC(c1ccccc1)c1ccccc1)c1ccccc1 (centres undefined)	-16	9	4	45*	9	-14
CC1(C)Cc2c(c(N3CCOCC3)nc3sc(C(=O)Nc4cccc(Cl)c4)c(N)c23)CO1	18*	-12	-1	-5	2	13
COc1ccc(S(=O)(=O)n2nc(OC(=O)c3ccccc3)cc2N)cc1	10	2	-9	-2	0	2
Cc1c(C(=O)N(Cc2nccn2C)C(C)C)oc2c(F)cccc12	4	10	-4	-16	1	-1
CCN(CC)CC#CCC(O)(c1ccccc1)c1ccc(Br)cc1 (centres undefined)	-25	11	-8	30*	7	-17
Cc1cc(OCC(=O)OCC(=O)NCc2ccco2)ccc1Cl	6	0	3	-3	4	3
Cc1ccc(CNC(=O)c2ccc(Cl)c(S(=O)(=O)N3CCCCC3)c2)cc1	-5	0	2	-11	7	-3
COc1cccc(NC(=O)COC(=O)c2sccc2C)c1	2	7	1	-2	3	1
CCC(=O)N1CCC1(C)C(=O)Nc1ncc(C)s1 (centres undefined)	19*	10	3	-13	1	0
Cc1ccc(NC(=O)COC(=O)CC2CCCC2)cc1Cl	18	-1	-3	-13	1	23*
SMILES	CHRM4 PAM	CHRM5 antagonist	M5 ag	CHRM4 antagonist	M4 ag	CHRM5 PAM
Cc1ccc(C(C(=O)NC2CCCCC2)N2CCCC2)cc1 (centres undefined)	-10	-2	-11	3	0	-13
O=C1CSC(c2ccccc2)N1Cc1ccccc1 (centres undefined)	5	-3	-15	6	0	-2
COC(=O)[C@]12CCCCC=C1N(Cc1ccc(Cl)cc1Cl)C(=O)[C@H](CC(=O)N1CCOCC1)C2	7	1	0	-5	5	-3
Cc1ccc(C(=O)c2ccc([N+](=O)[O-])cc2)cc1	2	-3	-6	-6	-2	2
COC(=O)C1CCN(C(=O)COC(=O)CNC(=O)c2ccc(Cl)cc2Cl)CC1	15	5	1	-4	2	4
COc1cc(/C=C/C(O)=C/C(=O)/C=C/c2ccc(O)cc2)ccc1O	-17	41*	48*	27*	50*	-35
CN(C)CCCN(C(=O)c1cc(-c2cccs2)nc2ccccc12)c1nc2c(F)cccc2s1	-13	4	-5	27*	8	5
COc1ccccc1OC(=O)CCN1c2ccccc2Sc2ccccc21	-2	9	0	-14	-1	-8
Cc1ccc(CN2CCC2(C)C(=O)NC2CCc3ccccc32)cc1 (centres undefined)	3	-1	-3	-3	-2	2
O=C(CCl)N(c1ccc(Cl)cc1)c1c[nH]c2ccccc12	5	6	8	35*	8	5
CC(=O)N1CCN(S(=O)(=O)c2cccc(C(=O)NNC(=O)c3ccc(Br)cc3)c2)CC1	8	1	1	7	6	4
O=C(NC(Cc1ccccc1)C(=O)O)/C(=C/c1ccc(Br)cc1)NC(=O)c1ccc(Br)o1 (centres undefined)	19*	9	-4	-1	0	-5
C[C@@H]1C2CC(C/C2=N\NC(=O)c2ccncc2)C1(C)C (some centres undefined)	1	12	2	-8	1	39*
COc1ccc(/C=N/NC(=O)CC(=O)NCc2cccnc2)cc1[N+](=O)[O-]	5	-7	-2	-6	3	-2
CON(C)C(=O)CC(CN(Cc1ccccc1)C(=O)OC(C)(C)C)c1ccc(Cl)cc1 (centres undefined)	-4	-8	-4	-6	1	-4
CC(C)(C)C(=O)OCc1nc(-c2ccc(C(F)(F)F)cc2)cs1	14	-15	5	-4	0	19*
C=C1CC(Cn2cc(Br)c(=O)[nH]c2=O)(c2ccc(-c3ccccc3)cc2)OC1=O (centres undefined)	-7	4	-3	46*	6	-22
COc1ccc(S(=O)(=O)CCc2nnc(NC(=O)c3cccs3)s2)cc1	3	0	0	13	1	0
CC1(C(=O)NS(=O)(=O)c2ccc3c(c2)CCO3)CCN1C(=O)CCC1CCCC1 (centres undefined)	15	-4	0	-20	1	-1
